# What was measured:
# Staphylococcus aureus [1] = assay: Antibacterial activity against Staphylococcus aureus ATCC 29213 by broth microdilution method; type: functional
# Procedure, shortened: (§1)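 Endpoint is the minimum inhibitory concentration, determined by broth microdilution against a panel of susceptible Gram-positive strains. Values are reported as a range spanning two concentrations (for example 8–16). Values above the top concentration tested are given as >16.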
# Staphylococcus aureus [2] = assay: Antibacterial activity against Staphylococcus aureus ATCC 33592 by broth microdilution method; type: functional; procedure, shortened: as §1
# Staphylococcus aureus [3] = assay: Antibacterial activity against Staphylococcus aureus ATCC 33591 by broth microdilution method; type: functional; procedure, shortened: as §1
# [4] = system: Staphylococcus epidermidis; assay: Antibacterial activity against Staphylococcus epidermidis ATCC 155 by broth microdilution method; type: functional; procedure, shortened: as §1
# Enterococcus faecalis [5] = assay: Antibacterial activity against multidrug resistant Enterococcus faecalis ATCC 700802 by broth microdilution method; type: functional
# Enterococcus faecalis [6] = assay: Antibacterial activity against Enterococcus faecalis ATCC 29212 by broth microdilution method; type: functional; procedure, shortened: as §1
# Enterococcus faecalis [7] = assay: Antibacterial activity against Enterococcus faecalis ATCC 14506 by broth microdilution method; type: functional; procedure, shortened: as §1
# Bacillus subtilis = assay: Antibacterial activity against Bacillus subtilis ATCC 6633 by broth microdilution method; type: functional; procedure, shortened: as §1
# Enterococcus faecium = assay: Antibacterial activity against vancomycin-resistant Enterococcus faecium ATCC 700221 by broth microdilution method; type: functional
# Staphylococcus aureus [8] = assay: Antibacterial activity against linezolid-resistant Staphylococcus aureus NRS 119 by broth microdilution method; type: functional
# Procedure, shortened: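 Linezolid-resistant S. aureus strain obtained from NARSA; minimum inhibitory concentration found by broth microdilution and reported as a concentration range.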
# Streptococcus pneumoniae = assay: Antibacterial activity against multidrug-resistant Streptococcus pneumoniae ATCC 700904 by broth microdilution method; type: functional
# Streptococcus pyogenes = assay: Antibacterial activity against Streptococcus pyogenes ATCC 14289 by broth microdilution method
# [9] = system: Staphylococcus epidermidis; assay: Antibacterial activity against Staphylococcus epidermidis ATCC 12228 by broth microdilution method; type: functional; procedure, shortened: as §1
# Staphylococcus aureus [10] = assay: Antibacterial activity against methicillin-resistant Staphylococcus aureus ATCC 700699 by broth microdilution method; type: functional
# Staphylococcus aureus [11] = assay: Antibacterial activity against Staphylococcus aureus ATCC 25923 by broth microdilution method; type: functional; procedure, shortened: as §1
SMILES,MIC (Staphylococcus aureus [1]),MIC (Staphylococcus aureus [2]),MIC (Staphylococcus aureus [3]),MIC [4],MIC (Enterococcus faecalis [5]),MIC (Enterococcus faecalis [6]),MIC (Enterococcus faecalis [7]),MIC (Bacillus subtilis),MIC (Enterococcus faecium),MIC (Staphylococcus aureus [8]),MIC (Streptococcus pneumoniae),MIC (Streptococcus pyogenes),MIC [9],MIC (Staphylococcus aureus [10]),MIC (Staphylococcus aureus [11])
CC(=O)NC[C@H]1CN(c2ccc(N(C)C3CCN(C(=O)/C=C/c4ccc([N+](=O)[O-])cc4)CC3)c(F)c2)C(=O)O1,> 16 µg/mL,> 16 µg/mL,> 16 µg/mL,8 µg/mL,> 16 µg/mL,> 16 µg/mL,> 16 µg/mL,4 µg/mL,> 16 µg/mL,> 16 µg/mL,> 16 µg/mL,> 16 µg/mL,8 µg/mL,8 µg/mL,> 16 µg/mL
CC(=O)NC[C@H]1CN(c2ccc(N(C)C3CCN(C(=O)/C=C/C4CCCCC4)CC3)c(F)c2)C(=O)O1,8 µg/mL,8 µg/mL,> 16 µg/mL,8 µg/mL,8 µg/mL,> 16 µg/mL,8 µg/mL,8 µg/mL,8 µg/mL,> 16 µg/mL,8 µg/mL,> 16 µg/mL,> 16 µg/mL,4 µg/mL,8 µg/mL
CC(=O)NC[C@H]1CN(c2ccc(N(C)C3CCN(C(=O)/C=C/c4c[nH]c5ccccc45)CC3)c(F)c2)C(=O)O1,> 16 µg/mL,> 16 µg/mL,8 µg/mL,4 µg/mL,8 µg/mL,8 µg/mL,> 16 µg/mL,2 µg/mL,8 µg/mL,> 16 µg/mL,8 µg/mL,8 µg/mL,4 µg/mL,2 µg/mL,8 µg/mL
CC(=O)NC[C@H]1CN(c2ccc(N(C)C3CCN(C(=O)/C=C/c4ccc(CO)o4)CC3)c(F)c2)C(=O)O1,> 16 µg/mL,> 16 µg/mL,> 16 µg/mL,> 16 µg/mL,> 16 µg/mL,> 16 µg/mL,> 16 µg/mL,> 16 µg/mL,> 16 µg/mL,> 16 µg/mL,> 16 µg/mL,> 16 µg/mL,> 16 µg/mL,> 16 µg/mL,> 16 µg/mL
CC(=O)NC[C@H]1CN(c2ccc(N3CCN(C(=O)CO)CC3)c(F)c2)C(=O)O1 [EPEREZOLID],2 µg/mL,,1 µg/mL,,1 µg/mL,2 µg/mL,2 µg/mL,0.5 µg/mL,,> 16 µg/mL,0.25 µg/mL,0.25 µg/mL,2 µg/mL,1 µg/mL,2 µg/mL
CC(=O)NC[C@H]1CN(c2ccc(N3CCOCC3)c(F)c2)C(=O)O1 [LINEZOLID],,,1 µg/mL,1 µg/mL,,,,1 µg/mL,,> 16 µg/mL,,0.5 µg/mL,2 µg/mL,1 µg/mL,1 µg/mL
CC(=O)NC[C@H]1CN(c2ccc(N3CCN(Cc4ccc([N+](=O)[O-])o4)CC3)c(F)c2)C(=O)O1 [RANBEZOLID],1 µg/mL,1 µg/mL,1 µg/mL,0.25 µg/mL,1 µg/mL,,2 µg/mL,0.25 µg/mL,2 µg/mL,> 16 µg/mL,0.25 µg/mL,2 µg/mL,0.5 µg/mL,0.5 µg/mL,1 µg/mL

# — ChEMBL document CHEMBL1139755, “Synthesis and in vitro antibacterial activity of novel methylamino piperidinyl oxazolidinones” (2007)
